Data: ChEMBL document CHEMBL1157529, “Lantadenes and their esters as potential antitumor agents” (J Nat Prod, 2008)
Values after ≈ are worked out from the molar mass of the structure shown.

Assays:
HL-60 = test: Cytotoxicity against human HL60 cells after 48 hrs by MTT assay; type: functional, cell-based; conditions: HL-60, 48 h
Outline: (§1)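 HL-60, HeLa, colon 502713 and A-549 cells grown in RPMI with 10% FBS, streptomycin and penicillin at 37 °C, 5% CO2. Cells (2 × […]/0.1 mL well) exposed 48 h to serial compound dilutions. MTT added for the final 4 h at 37 °C. Formazan extracted in DMSO and read at 540 nm. Mean and standard deviation of triplicate assays.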

HeLa = test: Cytotoxicity against human HeLa cells after 48 hrs by MTT assay; type: functional, cell-based; outline: as §1
[1] = Cytotoxicity against human colon 502713 cells after 48 hrs by MTT assay; type: functional, cell-based; conditions: Homo sapiens, 502713, 48 h; outline: as §1
A549 = test: Cytotoxicity against human A549 cells after 48 hrs by MTT assay; type: functional, cell-based; conditions: A549, 48 h; outline: as §1
[2] = Inhibition of DMBA-induced/TPA-promoted carcinogenesis in Swiss albino mouse squamous cells assessed as survival rate administered orally 1 week before DMBA administration and continued for 20 weeks relative to DMPA/TPA treated control; type: functional
Outline: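 Female Swiss albino mice (LACCA, 6 weeks, 18-22 g), depilated back; DMBA 100 nmol/100 µL acetone topically for 2 weeks, then TPA 1.7 nmol/100 µL acetone twice weekly for 18 weeks. Compounds given orally as suspension in water/carboxymethyl cellulose from 1 week before DMBA for 20 weeks, n = 10/group. Number of surviving animals recorded at 20 weeks.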

[3] = Inhibition of DMBA-induced/TPA-promoted carcinogenesis in Swiss albino mouse squamous cells assessed as incidence of skin papillomas administered orally 1 week before DMBA administration and continued for 20 weeks relative to DMPA/TPA treated control; type: functional
Outline: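 Female Swiss albino mice (LACCA, 6 weeks, 18-22 g), backs depilated. DMBA 100 nmol in 100 µL acetone applied topically for 2 weeks, then TPA 1.7 nmol in 100 µL acetone twice weekly for 18 weeks. Compounds given orally in water/carboxymethyl cellulose, starting 1 week before DMBA, for 20 weeks. n = 10 per group. Papilloma incidence, body weight and survival recorded.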

CC1(C)C[C@@H](O)[C@]2(C(=O)O)CC[C@]3(C)C(=CC[C@@H]4[C@@]5(C)CCC(=O)C(C)(C)[C@@H]5CC[C@]43C)[C@@H]2C1
IC50 (HL-60): < 100 µg/mL | IC50 (HeLa): > 100 µg/mL | IC50 [1]: > 100 µg/mL | IC50 (A549): > 100 µg/mL

CC(C)C(=O)O[C@@H]1CC(C)(C)C[C@H]2C3=CC[C@@H]4[C@@]5(C)CCC(=O)C(C)(C)[C@@H]5CC[C@@]4(C)[C@]3(C)CC[C@@]12C(=O)O
IC50 (HL-60): 41.2 µg/mL (≈ 76.2 µM) | IC50 (HeLa): 43.6 µg/mL (≈ 80.6 µM) | IC50 [1]: 37.6 µg/mL (≈ 69.5 µM) | IC50 (A549): 44.2 µg/mL (≈ 81.7 µM) | survival rate [2]: 80%

CCCC(=O)O[C@@H]1CC(C)(C)C[C@H]2C3=CC[C@@H]4[C@@]5(C)CCC(=O)C(C)(C)[C@@H]5CC[C@@]4(C)[C@]3(C)CC[C@@]12C(=O)OC
IC50 (HL-60): 19.3 µg/mL (≈ 34.8 µM) | IC50 (HeLa): 20.1 µg/mL (≈ 36.2 µM) | IC50 [1]: 21.1 µg/mL (≈ 38 µM) | IC50 (A549): 22.4 µg/mL (≈ 40.4 µM) | inhibition (INH) [3]: 12.4% | survival rate [2]: 80%

COC(=O)[C@@]12CC[C@]3(C)C(=CC[C@@H]4[C@@]5(C)CCC(=O)C(C)(C)[C@@H]5CC[C@]43C)[C@@H]1CC(C)(C)C[C@H]2OC(=O)c1ccccc1
IC50 (HL-60): 48 µg/mL (≈ 81.5 µM) | IC50 (HeLa): 50.7 µg/mL (≈ 86.1 µM) | IC50 [1]: > 100 µg/mL | IC50 (A549): > 100 µg/mL

CC(=O)O[C@H]1C(=O)[C@@]2(C)[C@H]([C@H](OC(=O)c3ccccc3)[C@]3(O)C[C@H](OC(=O)[C@H](O)[C@@H](NC(=O)c4ccccc4)c4ccccc4)C(C)=C1C3(C)C)[C@]1(OC(C)=O)CO[C@@H]1C[C@@H]2O [PACLITAXEL]
IC50 (HL-60): < 2 µg/mL | IC50 (HeLa): > 3 µg/mL | IC50 [1]: < 2 µg/mL | IC50 (A549): < 2 µg/mL

COC(=O)[C@@]12CC[C@]3(C)C(=CC[C@@H]4[C@@]5(C)CCC(=O)C(C)(C)[C@@H]5CC[C@]43C)[C@@H]1CC(C)(C)C[C@H]2O
IC50 (HL-60): 70.6 µg/mL (≈ 146 µM) | IC50 (HeLa): > 100 µg/mL | IC50 [1]: 72.4 µg/mL (≈ 149 µM) | IC50 (A549): 84.2 µg/mL (≈ 174 µM)

COC(=O)[C@@]12CC[C@]3(C)C(=CC[C@@H]4[C@@]5(C)CCC(=O)C(C)(C)[C@@H]5CC[C@]43C)[C@@H]1CC(C)(C)C[C@H]2OC(C)=O
IC50 (HL-60): 37.3 µg/mL (≈ 70.8 µM) | IC50 (HeLa): 36.2 µg/mL (≈ 68.7 µM) | IC50 [1]: 34.6 µg/mL (≈ 65.7 µM) | IC50 (A549): 36.8 µg/mL (≈ 69.9 µM)

CCCC(=O)O[C@@H]1CC(C)(C)C[C@H]2C3=CC[C@@H]4[C@@]5(C)CCC(=O)C(C)(C)[C@@H]5CC[C@@]4(C)[C@]3(C)CC[C@@]12C(=O)O
IC50 (HL-60): 21.6 µg/mL (≈ 39.9 µM) | IC50 (HeLa): 22.8 µg/mL (≈ 42.2 µM) | IC50 [1]: 25.2 µg/mL (≈ 46.6 µM) | IC50 (A549): 27.1 µg/mL (≈ 50.1 µM) | inhibition (INH) [3]: 17.2%

CC(=O)O[C@@H]1CC(C)(C)C[C@H]2C3=CC[C@@H]4[C@@]5(C)CCC(=O)C(C)(C)[C@@H]5CC[C@@]4(C)[C@]3(C)CC[C@@]12C(=O)O
IC50 (HL-60): 38.5 µg/mL (≈ 75.1 µM) | IC50 (HeLa): 37.3 µg/mL (≈ 72.7 µM) | IC50 [1]: 34.4 µg/mL (≈ 67.1 µM) | IC50 (A549): 36.8 µg/mL (≈ 71.8 µM)

CCC(=O)O[C@@H]1CC(C)(C)C[C@H]2C3=CC[C@@H]4[C@@]5(C)CCC(=O)C(C)(C)[C@@H]5CC[C@@]4(C)[C@]3(C)CC[C@@]12C(=O)OC
IC50 (HL-60): 24.2 µg/mL (≈ 44.7 µM) | IC50 (HeLa): 26.4 µg/mL (≈ 48.8 µM) | IC50 [1]: 22.4 µg/mL (≈ 41.4 µM) | IC50 (A549): 28.4 µg/mL (≈ 52.5 µM) | inhibition (INH) [3]: 17.9% | survival rate [2]: 80%

C/C=C(/C)C(=O)O[C@@H]1CC(C)(C)C[C@H]2C3=CC[C@@H]4[C@@]5(C)CCC(=O)C(C)(C)[C@@H]5CC[C@@]4(C)[C@]3(C)CC[C@@]12C(=O)O [LANTADENE A]
IC50 (HL-60): 19.8 µg/mL (≈ 35.8 µM) | IC50 (HeLa): 23.3 µg/mL (≈ 42.1 µM) | IC50 [1]: 21.3 µg/mL (≈ 38.5 µM) | IC50 (A549): 21.8 µg/mL (≈ 39.4 µM) | inhibition (INH) [3]: 18.1%

CCC(=O)O[C@@H]1CC(C)(C)C[C@H]2C3=CC[C@@H]4[C@@]5(C)CCC(=O)C(C)(C)[C@@H]5CC[C@@]4(C)[C@]3(C)CC[C@@]12C(=O)O
IC50 (HL-60): 26.4 µg/mL (≈ 50.1 µM) | IC50 (HeLa): 28.6 µg/mL (≈ 54.3 µM) | IC50 [1]: 25.4 µg/mL (≈ 48.2 µM) | IC50 (A549): 29.6 µg/mL (≈ 56.2 µM) | inhibition (INH) [3]: 19.6% | survival rate [2]: 80%

COC(=O)[C@@]12CC[C@]3(C)C(=CC[C@@H]4[C@@]5(C)CCC(=O)C(C)(C)[C@@H]5CC[C@]43C)[C@@H]1CC(C)(C)C[C@H]2OC(=O)C(C)C
IC50 (HL-60): 39.5 µg/mL (≈ 71.2 µM) | IC50 (HeLa): 41.1 µg/mL (≈ 74.1 µM) | IC50 [1]: 38.1 µg/mL (≈ 68.7 µM) | IC50 (A549): 42.2 µg/mL (≈ 76.1 µM)

CC1(C)C[C@@H](OC(=O)c2ccccc2)[C@]2(C(=O)O)CC[C@]3(C)C(=CC[C@@H]4[C@@]5(C)CCC(=O)C(C)(C)[C@@H]5CC[C@]43C)[C@@H]2C1
IC50 (HL-60): 50.8 µg/mL (≈ 88.4 µM) | IC50 (HeLa): 46.3 µg/mL (≈ 80.5 µM) | IC50 [1]: 51.2 µg/mL (≈ 89.1 µM) | IC50 (A549): > 100 µg/mL
